Screens as filed in PubChem BioAssay.
Sampled rows, rich in hits. Any-hit rate of the full collection: about 2.3%.
NPY Y2 blocker – antagonists of human neuropeptide Y receptor Y2; P49146; NPY-Y2 expressing cells, antagonist mode; inhibition, % at 2.7 µM; 140,000 tested, 0.99% active; in the data active = inhibition above about 17%;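 note: 0% = vehicle with agonist challenge and 100% = reference antagonist with challenge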
Target sequence (P49146 whole entry, looked up): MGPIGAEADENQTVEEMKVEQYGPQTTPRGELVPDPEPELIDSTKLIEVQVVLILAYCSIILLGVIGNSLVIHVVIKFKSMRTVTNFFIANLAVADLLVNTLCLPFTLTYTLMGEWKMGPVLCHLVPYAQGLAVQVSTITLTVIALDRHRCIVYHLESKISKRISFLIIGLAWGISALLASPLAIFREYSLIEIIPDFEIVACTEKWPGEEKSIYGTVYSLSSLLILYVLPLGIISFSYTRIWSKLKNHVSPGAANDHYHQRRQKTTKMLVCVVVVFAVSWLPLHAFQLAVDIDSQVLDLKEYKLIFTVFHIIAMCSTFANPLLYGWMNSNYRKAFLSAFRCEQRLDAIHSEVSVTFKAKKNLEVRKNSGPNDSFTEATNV
NPY-Y1 PAM-ag – human NPY-Y1 potentiation or agonism, primary screen. AID 1304. NPY-Y1 expressing cells, potentiator/agonist activation. activation, % at 3.6 µM. 220,000 tested, 0.37% active; in the data active = activation above about 33%, passing the limit was not always enough;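 note: cells stimulated with NPY at EC10 then isoproterenol at EC100; 0% = low agonist plus stimulus and 100% = saturating agonist plus stimulus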
NPY-Y2 PAM-ag – potentiators or agonists of human neuropeptide Y receptor Y2; activation, % at 3.6 µM; AID 1359; 220,000 tested, 0.45% active; cells expressing NPY-Y2, potentiator/agonist read-out; P49146; in the data active = activation above about 27%;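 note: cells stimulated with NPY near EC25 plus isoproterenol at EC100; 0% = vehicle plus submaximal agonist and 100% = vehicle plus saturating agonist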
Calpain2 inh – inhibitors of pig calpain II | AID 1236 | purified calpain II, fluorogenic peptide substrate, 30 min | inhibition, % at 16 µM | 220,000 tested, 0.37% active;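 active = inhibition above about 50%, limit read from the data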
TbHK1 inh – T. brucei hexokinase 1 inhibition. recombinant TbHK1, G6PDH-coupled NADH A340. inhibition, % at 10 µM. 220,000 tested, 0.11% active;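 active = inhibition of 50% or more in the single-dose primary screen; inactive = inhibition below 50%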
NPY-Y1 antag – antagonists of human neuropeptide Y receptor Y1; P25929; HEK293-CNG Y1 cells, membrane potential fluorescence; NPY at EC95, then isoproterenol; inhibition, % at 3.6 µM; 200,000 tested, 1% active; AID 1040;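 active = inhibition above the campaign mean inhibition of all tested compounds plus 3 SD, cut at about 20% in these data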;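 note: 0% = DMSO wells given NPY plus isoproterenol and 100% = isoproterenol alone without NPY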
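material = HEK293 cells with Y1 receptor plus CNG channel | also added = NPY 25 nM then isoproterenol 1 µM plus Ro 20-1724 25 µM | schedule = dye 3 h, compound 60 min room temperature, stimulation 45 min | measured by = membrane potential fluorescence | benchmarks = high control isoproterenol alone, low control NPY with isoproterenol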
The depositor's hits bear a star.

What do the screens show for `Cc1cccc(OCC(O)Cn2c(=N)n(CCN3CCCCC3)c3ccccc32)c1` (configuration not stated)?
NPY Y2 blocker: 83.9*; NPY-Y1 PAM-ag: -48.6; NPY-Y2 PAM-ag: -40.8; Calpain2 inh: 28.1; TbHK1 inh: 2.9; NPY-Y1 antag: 57.1*

How did COc1ccc(C(=O)C23CC4CC(C2)CC(C(=O)c2ccc(OC)cc2)(C4)C3)cc1 do in these assays?
NPY-Y1 PAM-ag: -9.4; NPY-Y2 PAM-ag: 7.7; Calpain2 inh: 62.7*; TbHK1 inh: 11.0; NPY-Y1 antag: -0.8

What do the screens show for `CCCCCCCCn1ccc(=N)cc1`?
NPY-Y1 PAM-ag: -67.5; NPY-Y2 PAM-ag: 12.9; Calpain2 inh: -3.5; TbHK1 inh: 12.9

What do the screens show for `O=C(OCC(=O)c1c[nH]c2ccccc12)c1ccc(Br)o1`?
NPY Y2 blocker: 0.6; NPY-Y1 PAM-ag: 62.8*; NPY-Y2 PAM-ag: 70.5*; Calpain2 inh: 19.3; TbHK1 inh: -4.7; NPY-Y1 antag: -3.1

Results for CCOC(=O)N1CCC(N2CCCC(C(=O)c3ccccc3OC)C2)CC1 (configuration not stated) ?
NPY-Y1 PAM-ag: 5.6; NPY-Y2 PAM-ag: 3.4; Calpain2 inh: -15.3; TbHK1 inh: -3.7; NPY-Y1 antag: 5.7

What do the screens show for `CCOC(=O)Cn1c(=O)oc2cc(S(=O)(=O)NCCc3ccc(C)cc3)ccc21`?
NPY Y2 blocker: 13.4; NPY-Y1 PAM-ag: -10.0; NPY-Y2 PAM-ag: -13.2; Calpain2 inh: -6.2; TbHK1 inh: 3.2; NPY-Y1 antag: 2.8

What do the screens show for `CCOC(=O)c1ccc(N2C(=O)C3CC=C(C)CC3C2=O)cc1` (configuration not stated)?
NPY Y2 blocker: -0.1; NPY-Y1 PAM-ag: -26.9; NPY-Y2 PAM-ag: -25.6; Calpain2 inh: 0.3; TbHK1 inh: 8.4; NPY-Y1 antag: 24.8*

Results for CC(=O)n1cc(N(C(=O)CCl)c2ccc([N+](=O)[O-])cc2)c2ccccc21 ?
NPY-Y1 PAM-ag: 69.4*; NPY-Y2 PAM-ag: 54.1*; Calpain2 inh: 14.0; TbHK1 inh: -20.8

Results for Cc1ccc(CN2CCSc3ccc(C(=O)NCc4cccnc4)cc32)cc1 ?
NPY-Y1 PAM-ag: -14.3; NPY-Y2 PAM-ag: -3.8; Calpain2 inh: inactive; TbHK1 inh: -5.9; NPY-Y1 antag: 10.1

What do the screens show for `O=C(CCc1nnc(CCc2c[nH]c3ccccc23)o1)NC1CCC1`?
NPY-Y1 PAM-ag: 8.3; NPY-Y2 PAM-ag: -16.4; Calpain2 inh: -15.9; TbHK1 inh: -7.5

What do the screens show for `CCCOCCOC(=O)c1[nH]c2c(c1C)C(=O)CC(c1cc(OC)ccc1OC)C2` (configuration not stated)?
NPY Y2 blocker: 30.9*; NPY-Y1 PAM-ag: -32.8; NPY-Y2 PAM-ag: -3.5; Calpain2 inh: 7.4; TbHK1 inh: 2.3; NPY-Y1 antag: 34.5*

Results for CCC/C(O)=C1\C(=O)CCCC1=NCCc1c(C)[nH]c2ccc(OC)cc12 ?
NPY-Y1 PAM-ag: 11.6; NPY-Y2 PAM-ag: 19.2; Calpain2 inh: -18.3; TbHK1 inh: -3.9; NPY-Y1 antag: 1.0

Results for CC(C)NCC(O)c1ccc(NS(C)(=O)=O)cc1 (configuration not stated) ?
NPY-Y1 PAM-ag: 95.7*; NPY-Y2 PAM-ag: 77.6; Calpain2 inh: -1.3; NPY-Y1 antag: -14.5

How did Cc1ccc(S(=O)(=O)N2CC3CCCN3c3ccc(C(F)(F)F)cc32)cc1 (configuration not stated) do in these assays?
NPY Y2 blocker: 0.3; NPY-Y1 PAM-ag: 17.6; NPY-Y2 PAM-ag: 28.4*; Calpain2 inh: 8.5; TbHK1 inh: -7.5; NPY-Y1 antag: -6.5

How did Fc1ccccc1OCC1CCCN(Cc2nc(CC3CC3)no2)C1 (configuration not stated) do in these assays?
NPY-Y1 PAM-ag: -11.5; NPY-Y2 PAM-ag: -33.0; Calpain2 inh: -14.0; TbHK1 inh: 3.6; NPY-Y1 antag: 14.7

How did NC(=O)c1ccsc1NC(=O)c1ccc(N2CCCC2=O)cc1 do in these assays?
NPY-Y1 PAM-ag: -2.9; NPY-Y2 PAM-ag: 0.0; Calpain2 inh: -46.2; TbHK1 inh: -20.4; NPY-Y1 antag: -1.3

What do the screens show for `O=c1c2c(-c3ccccc3)csc2ncn1/N=C/c1ccc(O)c([N+](=O)[O-])c1`?
NPY-Y1 PAM-ag: 0.8; NPY-Y2 PAM-ag: 0.2; Calpain2 inh: 55.6*; TbHK1 inh: -26.8; NPY-Y1 antag: 6.8

How did O=C(OCC(=O)c1c[nH]c2ccccc12)c1ccco1 do in these assays?
NPY Y2 blocker: -0.1; NPY-Y1 PAM-ag: -8.7; NPY-Y2 PAM-ag: 7.8; Calpain2 inh: 14.3; TbHK1 inh: -2.2; NPY-Y1 antag: -2.4
